Converted amounts (≈) assume the structure as drawn.
Experiments:
Type in all cases: functional
[1] = test system: Mycobacteroides abscessus; assay: Antimicrobial activity against Mycobacterium abscessus isolate MC1028 at day 3 by broth microdilution method; details: isolate MC1028, 72 h
How it was run: (§1)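 Clarithromycin MIC by CLSI-conforming broth microdilution. Before testing, cultures were preincubated for 3 days, either in medium alone or in clarithromycin or erythromycin (tested range 0.01–1 μg/ml). Preincubation ran for at least two generations, judged by turbidity increase. Plates were read on day 3 and on extended incubation at days 5 to 14.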

[2] = test system: Mycobacteroides abscessus; assay: Antimicrobial activity against Mycobacterium abscessus isolate MC1448 at day 7 preincubated with 0.1 ug/ml erythromycin for 3 days by broth microdilution method
How it was run: (§2)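 Clarithromycin MIC by broth microdilution following CLSI guidelines. Before testing, organisms were preincubated for 3 days in medium alone or in clarithromycin or erythromycin (0.01–1 μg/ml), long enough for at least two generations judged by turbidity increase. MICs were read on day 3 and again on extended incubation out to day 14.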

[3] = test system: Mycobacteroides abscessus; assay: Antimicrobial activity against Mycobacterium abscessus isolate MC1028 at day 14 preincubated with 0.1 ug/ml erythromycin for 3 days by broth microdilution method; how it was run: as §1
[4] = test system: Mycobacteroides abscessus; assay: Antimicrobial activity against Mycobacterium abscessus isolate MC724 at day 5 preincubated with 0.1 ug/ml erythromycin for 3 days by broth microdilution method
How it was run: (§3)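 Clinical M. abscessus isolates were preincubated for 3 days, either in medium alone or in clarithromycin or erythromycin at 0.01 to 1 μg/ml, allowing at least two generations of growth judged by turbidity. The clarithromycin MIC was then determined by CLSI-conforming broth microdilution, with plates read on day 3 and on extended incubation (days 5 to 14).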

[5] = test system: Mycobacteroides abscessus; assay: Antimicrobial activity against Mycobacterium abscessus isolate MC719 at day 14 by broth microdilution method; details: isolate MC719, 336 h; how it was run: as §2
[6] = test system: Mycobacteroides abscessus; assay: Antimicrobial activity against Mycobacterium abscessus isolate MC879-2 at day 7 by broth microdilution method; details: isolate MC879-2, 168 h
[7] = test system: Mycobacteroides abscessus; assay: Antimicrobial activity against Mycobacterium abscessus isolate MC1028 at day 5 preincubated with 0.1 ug/ml for 3 days by broth microdilution method; how it was run: as §1
[8] = test system: Mycobacteroides abscessus; assay: Antimicrobial activity against Mycobacterium abscessus isolate MC1448 at day 3 preincubated with 0.1 ug/ml for 3 days by broth microdilution method; how it was run: as §2
[9] = test system: Mycobacteroides abscessus; assay: Antimicrobial activity against Mycobacterium abscessus isolate MC1082 at day 9 preincubated with 0.1 ug/ml erythromycin for 3 days by broth microdilution method; how it was run: as §1
[10] = test system: Mycobacteroides abscessus; assay: Antimicrobial activity against Mycobacterium abscessus isolate MC1028 at day 5 preincubated with 0.1 ug/ml erythromycin for 3 days by broth microdilution method; how it was run: as §1
[11] = test system: Mycobacteroides abscessus; assay: Antimicrobial activity against Mycobacterium abscessus isolate MC720 at day 5 preincubated with 0.1 ug/ml for 3 days by broth microdilution method; how it was run: as §3
[12] = test system: Mycobacteroides abscessus; assay: Antimicrobial activity against Mycobacterium abscessus isolate MC958 at day 7 preincubated with 0.1 ug/ml for 3 days by broth microdilution method
[13] = test system: Mycobacteroides abscessus; assay: Antimicrobial activity against Mycobacterium abscessus isolate MC719 at day 9 by broth microdilution method; details: isolate MC719, 216 h; how it was run: as §2
[14] = test system: Mycobacteroides abscessus; assay: Antimicrobial activity against Mycobacterium abscessus isolate MC724 at day 9 by broth microdilution method; details: isolate MC724, 216 h
How it was run: (§4)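 Clarithromycin MIC by broth microdilution following CLSI guidelines. Organisms were preincubated […], for 3 days before the assay. This allowed at least two generations, judged by the rise in turbidity. The MIC was read at the stated day, with incubation extended from day 3 to as long as 14 days.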

[15] = test system: Mycolicibacterium smegmatis; assay: Antimicrobial activity against Mycobacterium smegmatis transformed with erm allele Mycobacterium abscessus isolate MC720 preincubated with 2 ug/ml erythromycin for 20 to 24 hrs by broth microdilution method
[16] = test system: Mycobacteroides abscessus; assay: Antimicrobial activity against Mycobacterium abscessus isolate MAB30 at day 9 preincubated with 0.1 ug/ml for 3 days by broth microdilution method; how it was run: as §1
[17] = test system: Mycobacteroides abscessus; assay: Antimicrobial activity against Mycobacterium abscessus isolate MAB30 at day 5 preincubated with 0.1 ug/ml for 3 days by broth microdilution method; how it was run: as §1
[18] = test system: Mycobacteroides abscessus; assay: Antimicrobial activity against Mycobacterium abscessus isolate MC724 at day 3 preincubated with 0.1 ug/ml for 3 days by broth microdilution method
How it was run: (§5)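 To test inducible resistance, cultures were preincubated for 3 days in clarithromycin or erythromycin, within 0.01–1 μg/ml. The period was set so cultures passed at least two generations, judged by turbidity increase. Clarithromycin MIC was then determined by CLSI-conforming broth microdilution and read on the stated day, from day 3 up to 14.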

[19] = test system: Mycobacteroides abscessus; assay: Antimicrobial activity against Mycobacterium abscessus isolate MC719 at day 14 preincubated with 0.1 ug/ml erythromycin for 3 days by broth microdilution method; how it was run: as §2
[20] = test system: Mycobacteroides abscessus; assay: Antimicrobial activity against Mycobacterium abscessus isolate MC724 at day 9 preincubated with 0.1 ug/ml for 3 days by broth microdilution method; how it was run: as §5
[21] = test system: Mycolicibacterium smegmatis; assay: Antimicrobial activity against Mycobacterium smegmatis transformed with erm allele Mycobacterium abscessus isolate MC1028 by broth microdilution method
[22] = test system: Mycobacteroides abscessus; assay: Antimicrobial activity against Mycobacterium abscessus isolate MC958 at day 7 by broth microdilution method; details: isolate MC958, 168 h; how it was run: as §4
[23] = test system: Mycolicibacterium smegmatis; assay: Antimicrobial activity against Mycobacterium smegmatis transformed with erm allele Mycobacterium abscessus isolate MC958 by broth microdilution method
[24] = test system: Mycobacteroides abscessus; assay: Antimicrobial activity against Mycobacterium abscessus isolate MC958 at day 9 by broth microdilution method; details: isolate MC958, 216 h
[25] = test system: Mycobacteroides abscessus; assay: Antimicrobial activity against Mycobacterium abscessus isolate MC1082 at day 5 by broth microdilution method; details: isolate MC1082, 120 h; how it was run: as §1
[26] = test system: Mycobacteroides abscessus; assay: Antimicrobial activity against Mycobacterium abscessus isolate MC879 at day 9 preincubated with 0.1 ug/ml erythromycin for 3 days by broth microdilution method; how it was run: as §5
[27] = test system: Mycobacteroides abscessus; assay: Antimicrobial activity against Mycobacterium abscessus isolate MC719 at day 9 preincubated with 0.1 ug/ml erythromycin for 3 days by broth microdilution method; how it was run: as §2
[28] = test system: Mycobacteroides abscessus; assay: Antimicrobial activity against Mycobacterium abscessus isolate MC723 at day 9 by broth microdilution method; details: isolate MC723, 216 h; how it was run: as §2
[29] = test system: Mycolicibacterium smegmatis; assay: Antimicrobial activity against Mycobacterium smegmatis transformed with erm allele Mycobacterium abscessus isolate MC879-2 preincubated with 2 ug/ml erythromycin for 20 to 24 hrs by broth microdilution method
[30] = test system: Mycobacteroides abscessus; assay: Antimicrobial activity against Mycobacterium abscessus isolate MC720 at day 14 preincubated with 0.1 ug/ml for 3 days by broth microdilution method; how it was run: as §2
[31] = test system: Mycobacteroides abscessus; assay: Antimicrobial activity against Mycobacterium abscessus isolate MC1082 at day 9 preincubated with 0.1 ug/ml for 3 days by broth microdilution method; how it was run: as §1
[32] = test system: Mycobacteroides abscessus; assay: Antimicrobial activity against Mycobacterium abscessus isolate MC723 at day 7 by broth microdilution method; details: isolate MC723, 168 h; how it was run: as §3
[33] = test system: Mycobacteroides abscessus; assay: Antimicrobial activity against Mycobacterium abscessus isolate MC1448 at day 9 preincubated with 0.1 ug/ml for 3 days by broth microdilution method; how it was run: as §2
[34] = test system: Mycobacteroides abscessus; assay: Antimicrobial activity against Mycobacterium abscessus isolate MC1448 at day 9 by broth microdilution method; details: isolate MC1448, 216 h; how it was run: as §2
[35] = test system: Mycobacteroides abscessus; assay: Antimicrobial activity against Mycobacterium abscessus isolate MC719 at day 7 preincubated with 0.1 ug/ml for 3 days by broth microdilution method; how it was run: as §2
[36] = test system: Mycobacteroides abscessus; assay: Antimicrobial activity against Mycobacterium abscessus isolate MC1082 at day 7 preincubated with 0.1 ug/ml erythromycin for 3 days by broth microdilution method; how it was run: as §1

In the case of `CC[C@H]1OC(=O)[C@H](C)[C@@H](O[C@H]2C[C@@](C)(OC)[C@@H](O)[C@H](C)O2)[C@H](C)[C@@H](O[C@@H]2O[C@H](C)C[C@H](N(C)C)[C@H]2O)[C@](C)(OC)C[C@@H](C)C(=O)[C@H](C)[C@@H](O)[C@]1(C)O` [CLARITHROMYCIN], the MIC [1] is reported as ≤ 0.5 µg/mL, the MIC [2] is reported as > 32 µg/mL and the MIC [3] is reported as ≤ 0.5 µg/mL. The MIC [4] was 4 µg/mL, the MIC [5] was > 32 µg/mL and the MIC [6] was > 32 µg/mL. The MIC [7] was ≤ 0.5 µg/mL, the MIC [8] was > 32 µg/mL and the MIC [9] was ≤ 0.5 µg/mL. For the same molecule, the MIC [10] was ≤ 0.5 µg/mL, the MIC [11] was 4 µg/mL (≈ 5.35 µM) and the MIC [12] was > 32 µg/mL. The MIC [13] was > 32 µg/mL, the MIC [14] was > 32 µg/mL and the MIC [15] was 16 µg/mL. For the same molecule, the MIC [16] was ≤ 0.5 µg/mL, the MIC [17] was ≤ 0.5 µg/mL and the MIC [18] was ≤ 0.5 µg/mL. The MIC [19] was > 32 µg/mL, the MIC [20] was > 32 µg/mL and the MIC [21] was ≤ 0.5 µg/mL. The MIC [22] was 8 µg/mL (≈ 10.7 µM), the MIC [23] was 2 µg/mL (≈ 2.67 µM) and the MIC [24] was > 32 µg/mL. For the same molecule, the MIC [25] was ≤ 0.5 µg/mL, the MIC [26] was > 32 µg/mL and the MIC [27] was > 32 µg/mL. The MIC [28] was > 32 µg/mL, the MIC [29] was 16 µg/mL and the MIC [30] was > 32 µg/mL. The MIC [31] was ≤ 0.5 µg/mL, the MIC [32] was 8 µg/mL (≈ 10.7 µM) and the MIC [33] was > 32 µg/mL. The MIC [34] was > 32 µg/mL, the MIC [35] was > 32 µg/mL and the MIC [36] was ≤ 0.5 µg/mL.
